Experiments:
14-3-3/ERα complex = target: T1, 14-3-3/ERα complex (Homo sapiens, UniProt P61981); experiment: Selectivity panel, FA protein titration; assay type: binding; details: 100 μM compound; C-terminal phosphorylation motif
T1 sequence (P61981 1-247): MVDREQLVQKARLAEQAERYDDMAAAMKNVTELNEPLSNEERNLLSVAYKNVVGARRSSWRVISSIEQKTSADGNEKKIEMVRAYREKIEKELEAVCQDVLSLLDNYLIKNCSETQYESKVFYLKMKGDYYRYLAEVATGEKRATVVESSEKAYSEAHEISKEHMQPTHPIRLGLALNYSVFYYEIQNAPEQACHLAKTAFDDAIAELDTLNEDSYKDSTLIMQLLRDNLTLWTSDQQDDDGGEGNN

Pin1_72/14-3-3γ complex [1] = target: T2, Pin1_72/14-3-3γ complex (Homo sapiens, UniProt P61981); experiment: biochemical
Pin1_72/14-3-3γ complex [2] = target: T2, Pin1_72/14-3-3γ complex; experiment: FA protein titration of 14-3-3γ in presence of 100 μM compound; assay type: binding
AS160/14-3-3γ complex = experiment: Selectivity panel, FA protein titration; assay type: binding; details: 100 μM fragment; Phe +1
14-3-3γ = target: T3, 14-3-3γ (Homo sapiens, UniProt P61981); experiment: Thermal shift assay, 14-3-3γ alone; assay type: binding; details: compound added to 14-3-3γ alone
T3 sequence (P61981 1-247): T1 sequence (P61981 1-247)
Method in brief: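 Thermal shift assay as an orthogonal check of complex stabilization. Read-out is the 14-3-3γ melting temperature with test compound present. Protein is either alone or with acetylated Pin1 peptide added at 5 or 50 equiv.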

C-Raf/14-3-3γ = target: T4, C-Raf/14-3-3γ (Homo sapiens, UniProt P61981); experiment: Selectivity panel, FA protein titration; assay type: binding; details: 100 μM fragment; Thr +1
T4 sequence (P61981 1-247): T1 sequence (P61981 1-247)

B-Raf_729/14-3-3γ = target: T5, B-Raf_729/14-3-3γ (Homo sapiens, UniProt P61981); experiment: Selectivity panel, FA protein titration; assay type: binding; details: 100 μM fragment; Glu +1
T5 sequence (P61981 1-247): T1 sequence (P61981 1-247)

TBC1D237/14-3-3γ = target: T6, TBC1D237/14-3-3γ (Homo sapiens, UniProt P61981); experiment: Selectivity panel, FA protein titration; assay type: binding; details: 100 μM fragment; Gln +1
T6 sequence (P61981 1-247): T1 sequence (P61981 1-247)

ERRγ_179/14-3-3γ = target: T7, ERRγ_179/14-3-3γ (Homo sapiens, UniProt P61981); experiment: Selectivity panel, FA protein titration; assay type: binding; details: 100 μM fragment; Cys +1
T7 sequence (P61981 1-247): T1 sequence (P61981 1-247)

Mypt1_472/14-3-3γ = target: T8, Mypt1_472/14-3-3γ (Homo sapiens, UniProt P61981); experiment: Selectivity panel, FA protein titration; assay type: binding; details: 100 μM fragment; Ser +1
T8 sequence (P61981 1-247): T1 sequence (P61981 1-247)

Abl1pT735/14-3-3γ = experiment: Selectivity panel, FA protein titration; assay type: binding; details: 100 μM fragment; Leu +1
p65pS45/14-3-3γ = experiment: Selectivity panel, FA protein titration; assay type: binding; details: 100 μM fragment; Ile +1
14-3-3/Pin1_72 complex = 14-3-3/Pin1_72 complex (Homo sapiens, UniProt P61981); experiment: Cooperativity analysis, 2D FA protein titrations; assay type: binding
CFTRpS753/14-3-3γ = experiment: Selectivity panel, FA protein titration; assay type: binding; details: 100 μM fragment; Val +1

Row | SF / complex stabilization (14-3-3/ERα complex) | EC50 (Pin1_72/14-3-3γ complex [1]) | Kd (Pin1_72/14-3-3γ complex [2]) | SF (stabilization factor) (Pin1_72/14-3-3γ complex [2]; KD,DMSO/KD,compound, internal DMSO control, 100 μM fragment) | effect on 14-3-3 melting temperature (14-3-3γ) | SF / complex stabilization (C-Raf/14-3-3γ) | SF / complex stabilization (B-Raf_729/14-3-3γ) | SF / complex stabilization (TBC1D237/14-3-3γ) | SF / complex stabilization (ERRγ_179/14-3-3γ) | SF / complex stabilization (Mypt1_472/14-3-3γ) | concentration necessary to induce a 2-fold increase in PPI stabilization (14-3-3/Pin1_72 complex) | SMILES | SF / complex stabilization (AS160/14-3-3γ complex) | SF / complex stabilization (Abl1pT735/14-3-3γ) | SF / complex stabilization (p65pS45/14-3-3γ) | SF / complex stabilization (CFTRpS753/14-3-3γ)
1 | – | > 1000 µM | – | – | – | – | – | – | – | – | – | Cc1cn(-c2ccc(C=O)cc2)cn1 [fragment 4] | – | – | – | –
2 | not responsive to fragment stabilization | 101 ± 6 µM | 2160 ± 123 nM | 10.8 fold | – | – | – | – | – | – | – | O=Cc1ccc(-n2ccnc2-c2ccccc2)cc1Br [fragment 13] | 1.2 to 2.7 fold | – | – | –
3 | not responsive to fragment stabilization | 118 ± 7 µM | – | – | no significant effect | abolishes any stabilizing effect | no significant stabilization | no significant stabilization | no significant stabilization | no significant stabilization | – | O=Cc1ccc(-n2ccnc2-c2cc(Br)ccc2F)cc1Br [fragment 27] | 1.2 to 2.7 fold | no significant complex stabilization | no significant complex stabilization | –
4 | not responsive to fragment stabilization | 79 ± 3 µM | – | – | no significant effect | abolishes any stabilizing effect | no significant stabilization | no significant stabilization | no significant stabilization | no significant stabilization | 1 µM | O=Cc1ccc(-n2ccnc2-c2ccc(F)cc2F)cc1Br [fragment 28] | 1.2 to 2.7 fold | some stabilizing activity | some stabilizing activity | some stabilizing activity

Row | SMILES | SF / complex stabilization (14-3-3/ERα complex) | EC50 (Pin1_72/14-3-3γ complex [1]) | Kd (Pin1_72/14-3-3γ complex [2]) | SF (stabilization factor) (Pin1_72/14-3-3γ complex [2]; KD,DMSO/KD,compound, internal DMSO control, 100 μM fragment) | effect on 14-3-3 melting temperature (14-3-3γ) | SF / complex stabilization (C-Raf/14-3-3γ) | SF / complex stabilization (B-Raf_729/14-3-3γ) | SF / complex stabilization (TBC1D237/14-3-3γ) | SF / complex stabilization (ERRγ_179/14-3-3γ) | SF / complex stabilization (Mypt1_472/14-3-3γ) | concentration necessary to induce a 2-fold increase in PPI stabilization (14-3-3/Pin1_72 complex) | SF / complex stabilization (AS160/14-3-3γ complex) | SF / complex stabilization (Abl1pT735/14-3-3γ) | SF / complex stabilization (p65pS45/14-3-3γ) | SF / complex stabilization (CFTRpS753/14-3-3γ)
5 | C=CC(C)(C)OC[C@H]1O[C@H](O[C@@H]2C3=C([C@H](C)COC(C)=O)C[C@H](O)[C@]3(C)/C=C3/[C@@H](COC)CC[C@H]3[C@@H](C)[C@H]2O)[C@H](O)[C@@H](OC(C)=O)[C@@H]1O [FCA, fusicoccin A, reference compound] | 160 fold | – | – | – | – | – | – | – | – | – | – | – | – | – | –

— publication PMC8193639 (Journal of the American Chemical Society, 2021)
